The source made the active and inactive calls. The calls are words filed in the database; no cut-off is given here.
Assays:
[1] = tested on: SK-OV-3; test: Photocytotoxicity in human SKOV3 cells assessed as cell death incubated for 6 hrs followed by PDT-1200 light irradiation at 20 J/cm2 measured after 16 hrs using liposome-encapsulated compound by MTT assay; assay type: functional, cell-based; conditions: SK-OV-3, light or radiation study
Summary of the method: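 Photosensitizer was loaded into egg phosphatidylcholine/DOPE liposomes (mole ratio EPC:DOPE:PS 70:25:5). Loaded PS was quantified by absorbance in DMSO against standard curves. SK-OV-3 cells were treated and irradiated at 20 J cm^-2, with a dark plate as the control. Viability was read by MTT. IC50 was taken as the PS concentration killing 50% of cells. Triplicate.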

[2] = tested on: SK-OV-3; test: Photocytotoxicity in human SKOV3 cells assessed as cell death at 0.1 to 1 uM incubated for 6 hrs followed by PDT-1200 light irradiation at 20 J/cm2 measured after 16 hrs by MTT assay; assay type: functional, cell-based
Summary of the method: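 Free photosensitizer, not encapsulated in liposomes, was added to SK-OV-3 cells. The cells were then exposed to light at 20 J cm^-2, a dose chosen from a preliminary light-dose series. A dark plate served as the control. Viability was read by MTT, and IC50 was taken as the PS concentration killing 50% of cells. Each light treatment was done in triplicate.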

[3] = Dark toxicity in human SKOV3 cells assessed as cell death at 0.1 to 1 uM incubated for 6 hrs using liposome-encapsulated compound by MTT assay; assay type: cell-based; conditions: sk-ov-3, 6 h
Summary of the method: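 Liposomes of egg phosphatidylcholine, DOPE and photosensitizer at mole ratio 70:25:5. The PS content of the liposomes was estimated from absorbance after dissolving them in DMSO, read against standard curves of each pure PS in DMSO. Treated SK-OV-3 plates were kept shielded from all light, including stray light, as the dark control. Viability was read by MTT. Triplicate.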

## C=Cc1c(C)c2cc3nc(c(CC(=O)O)c4[nH]c(cc5nc(cc1[nH]2)C(C)=C5CC)c(C)c4C(=O)O)[C@@H](CCC(=O)O)[C@@H]3C [CHLORIN E6]
[1]
  IC50: 390 nM

## CC1=C(I)C(/C=C/c2ccccc2OCc2ccccn2)=[N+]2C1=C(c1ccc([N+](=O)[O-])cc1)c1c(C)c(I)c(/C=C/c3ccccc3OCc3ccccn3)n1[B-]2(F)F
[1]
  IC50: 650 nM
[2]
  Activity: inactive
[3]
  Activity: Non-Toxic

## COc1ccc(/C=C/C2=[N+]3C(=C(c4ccc([N+](=O)[O-])cc4)c4c(C)c(I)c(/C=C/c5ccc(OC)c(OC)c5)n4[B-]3(F)F)C(C)=C2I)cc1OC
[1]
  IC50: 350 nM
[2]
  Activity: inactive
[3]
  Activity: Non-Toxic

## COc1ccc(/C=C/C2=[N+]3C(=C(c4ccccc4)c4c(C)c(I)c(/C=C/c5ccc(OC)c(OC)c5)n4[B-]3(F)F)C(C)=C2I)cc1OC
[1]
  IC50: 880 nM
[2]
  Activity: inactive
[3]
  Activity: Non-Toxic

## COc1cc(/C=C/C2=[N+]3C(=C(c4ccc([N+](=O)[O-])cc4)c4c(C)c(I)c(/C=C/c5cc(OC)c(OC)cc5[N+](=O)[O-])n4[B-]3(F)F)C(C)=C2I)c([N+](=O)[O-])cc1OC
[1]
  IC50: 860 nM
[2]
  Activity: inactive
[3]
  Activity: Non-Toxic

— ChEMBL document CHEMBL4251734, “Study on Liposomal Encapsulation of New Bodipy Sensitizers for Photodynamic Therapy” (ACS Med Chem Lett, 2018)
